The values below come from ChEMBL document CHEMBL1177765, “Synthesis and biological evaluation of new cytotoxic azanaphthoquinone pyrrolo-annelated derivatives” (Bioorg Med Chem Lett, 2010).

The term inhibition denotes how much of the control response was suppressed. Broadly, the EC50 is the concentration giving half of the maximal effect.

Test [1] in a line: Cytotoxicity against human KB/HeLa cells at 3.16 ug/mL after 48 hrs by XTT assay. Format: functional.
In test [2] the test system is SK-OV-3. Briefly: Cytotoxicity against human SKOV3 cells at 3.16 ug/mL after 48 hrs by XTT assay. Format: functional. As to conditions: SK-OV-3, 48 h. A general note: Tetrazolium dyes change colour on reduction, which living cells bring about.
The test system of test [3] is SF-268. Briefly: Cytotoxicity against human SF268 cells at 3.16 ug/mL after 48 hrs by XTT assay. Type of test: functional. As to conditions: SF-268, 48 h.
The test system of test [4] is NCI-H460. Kind of test: Cytotoxicity against human NCI-H460 cells at 3.16 ug/mL after 48 hrs by XTT assay. Type of test: functional. As to conditions: NCI-H460, 48 h.
Test [5] can be described thus: Cytotoxicity against human RKOp27 cells at 3.16 ug/mL after 48 hrs by XTT assay. Type of test: functional. As to conditions: RKOp27, 48 h.
The nature of test [6]: Cytotoxicity against human RKOp27IND cells at 3.16 ug/mL after 48 hrs by XTT assay. Type of test: functional.
A short description of test [7]: Cytotoxicity against human KB/HeLa cells after 48 hrs by XTT assay. Format: functional, cell-based. In short, it runs like this: (§1)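 XTT assay of cell proliferation after 48 h exposure. EC50 is the concentration giving 50% inhibition, fitted by nonlinear regression to data from at least two independent assays.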
In test [8] the test system is SK-OV-3. Briefly: Cytotoxicity against human SKOV3 cells after 48 hrs by XTT assay. Type of test: functional, cell-based. As to conditions: SK-OV-3, 48 h. An outline of the steps:
as §1

Test [9] has as its system SF-268. Briefly: Cytotoxicity against human SF268 cells after 48 hrs by XTT assay. Conditions: SF-268, 48 h. Format: functional, cell-based. An outline of the steps:
as §1

In test [10] the test system is NCI-H460. Briefly: Cytotoxicity against human NCI-H460 cells after 48 hrs by XTT assay. Format: functional, cell-based. As to conditions: NCI-H460, 48 h. In short, it runs like this: as §1
Test [11] can be described thus: Cytotoxicity against human RKOp27 cells after 48 hrs by XTT assay. Type of test: functional, cell-based. Conditions: RKOp27, 48 h. An outline of the steps:
as §1

Test [12] in a line: Cytotoxicity against human RKOp27IND cells after 48 hrs by XTT assay. Format: functional, cell-based.
The subject of a further test is Nucleic Acid. Kind of test: Binding affinity to DNA at 125 uM. Format: nucleic-acid assay. An outline of the steps:
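UV-absorbance DNA intercalation assay. Stocks up to 5 mM were made in 5% (v:v) DMSO or methanol, then diluted stepwise in pH 7 buffer (5 mM NaH2PO4, 5 mM Na2HPO4, 70 mM NaCl) to give absorbance maximum about 1–2. Spectra were read from 350 to 600 nm with or without 2 mg/ml calf thymus DNA. Acridine orange was the reference.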

Test [13] is described as follows: Cell cycle arrest in human RKOp27 cells assessed as accumulation at G2/M phase. Type of test: functional, cell-based.
The nature of test [14]: Cell cycle arrest in human RKOp27IND cells assessed as accumulation at G2/M phase. Type of test: functional, cell-based.

≈ marks a conversion by molar mass, not a printed value. Calls of active or inactive are those of the source. The rule behind the calls is not given here. Bounds are passed on as bounds.

`CN(C)CCCn1ccc2c1C(=O)c1ncccc1C2=O`: the inhibition at 3.16 µg/mL (in test [1]; with SK-OV-3 [2]; in the test on SF-268 [3]; with NCI-H460 [4]; in test [5]; in [6]) was below 50% throughout.
As to `CN(C)CCn1ccc2c1C(=O)c1ncccc1C2=O`, the inhibition at 3.16 µg/mL (in test [1]; in the test on SK-OV-3 [2]; in the test with SF-268 [3]; in the test on NCI-H460 [4]; in test [5]; in test [6]) was below 50% throughout.
On to `CN(C)CCCn1ccc2c1C(=O)c1ccncc1C2=O`, for which the EC50 (in test [7]; with SK-OV-3 [8]; in the test with SF-268 [9]; in the test on NCI-H460 [10]; in [11]; in [12]) was 3 µg/mL (≈ 10.6 µM) throughout.
Regarding `CN(C)CCn1ccc2c1C(=O)c1cncnc1C2=O`, the EC50 in test [7] worked out at 0.173 µg/mL (≈ 0.64 µM); with SK-OV-3 [8], 0.239 µg/mL (≈ 0.884 µM); in the test on SF-268 [9] it was 0.107 µg/mL (≈ 0.396 µM); with NCI-H460 [10] it was 0.082 µg/mL (≈ 0.303 µM); in test [11], 0.173 µg/mL (≈ 0.64 µM); in test [12] it was 0.377 µg/mL (≈ 1.39 µM). The outcome (with Nucleic Acid; in test [13]; in test [14]) was inactive.
For the molecule `CN(C)CCCn1ccc2c1C(=O)c1cncnc1C2=O`, the concentration giving a half-maximal response (EC50) was determined as 0.28 µg/mL (≈ 0.985 µM) in [7]; 0.452 µg/mL (≈ 1.59 µM) in the test with SK-OV-3 [8]; 0.198 µg/mL (≈ 0.696 µM) in the test on SF-268 [9]; 0.177 µg/mL (≈ 0.623 µM) with NCI-H460 [10]; 0.246 µg/mL (≈ 0.865 µM) in test [11]; 0.44 µg/mL (≈ 1.55 µM) in test [12].
Consider `CN(C)CCCn1ccc2c1C(=O)c1nccnc1C2=O`, for which the inhibition at 3.16 µg/mL (in [1]; in the test on SK-OV-3 [2]; in the test with SF-268 [3]; in the test on NCI-H460 [4]; in test [5]; in test [6]) was below 50% throughout.
In the case of `CN(C)CCn1ccc2c1C(=O)c1cccnc1C2=O`, the inhibition at 3.16 µg/mL (in test [1]; in the test with SK-OV-3 [2]; in the test on SF-268 [3]; with NCI-H460 [4]; in test [5]; in test [6]) was below 50% in each case.
On to `CN(C)CCn1ccc2c1C(=O)c1ccncc1C2=O`, for which the EC50 (in [7]; in the test on SK-OV-3 [8]; with SF-268 [9]; with NCI-H460 [10]; in test [11]; in test [12]) was 3 µg/mL (≈ 11.1 µM) each time.
On to `CN(C)CCCn1ccc2c1C(=O)c1cccnc1C2=O`, for which the inhibition at 3.16 µg/mL (in test [1]; with SK-OV-3 [2]; in the test on SF-268 [3]; in the test with NCI-H460 [4]; in test [5]; in test [6]) was below 50% throughout.
Turning to `CN(C)CCn1ccc2c1C(=O)c1nccnc1C2=O`, the EC50 came to 1.37 µg/mL (≈ 5.06 µM) in test [7]; 3 µg/mL (≈ 11.1 µM) in the test on SK-OV-3 [8]; 2.7 µg/mL (≈ 9.99 µM) with SF-268 [9]; 1.12 µg/mL (≈ 4.15 µM) with NCI-H460 [10]; 1.19 µg/mL (≈ 4.42 µM) in [11]; 2.97 µg/mL (≈ 11 µM) in test [12].
